Experimental data as given in ChEMBL document CHEMBL4325886, “Synthesis and SAR studies of novel benzodiazepinedione-based inhibitors of Clostridium difficile (C. difficile) toxin B (TcdB)” (Bioorg Med Chem Lett, 2018).
pIC50: −log10 of the molar value.

Columns and labels:
Toxin B [1] = biological target: T1, Toxin B (Clostridioides difficile, UniProt P18177); test: Inhibition of C-terminal 6-His tagged recombinant Clostridium difficile toxin B glucosyltransferase domain assessed as reduction in UDP-glucose hydrolysis activity using UDP-glucose substrate and ADP Alexa633 tracer incubated for 3 hrs by fluorescence polarization assay
[2] = Metabolic stability in mouse plasma assessed as parent compound remaining after 2 hrs; assay type: ADME, cell-free
Summary of the method: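 Compound incubated in mouse plasma for 2 h. Parent compound remaining was measured, and the carboxylic acid hydrolysis product was also monitored.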

Toxin B [3] = biological target: T1, Toxin B; test: Inhibition of Clostridium difficile toxin B […] CHO cells assessed as reduction in caspase 3/7 activation pre-incubated for 1 hr before TcdB addition by luminescence based assay; assay type: cell-based
[4] = Metabolic stability in human liver microsomes assessed as parent compound remaining after 15 mins; assay type: ADME, Microsome; details: read-out: Stability
[5] = Metabolic stability in mouse liver microsomes assessed as parent compound remaining after 15 mins; assay type: ADME, Microsome; details: read-out: Stability
Toxin A = Toxin A (Clostridioides difficile, UniProt P16154); test: Inhibition of Clostridium difficile toxin A […] CHO cells assessed as reduction in caspase 3/7 activation pre-incubated for 1 hr before TcdA addition by luminescence based assay; assay type: cell-based
[6] = Clearance in CD-1 mouse at 1 mg/kg, iv; assay type: ADME, organism-based; details: in vivo
Summary of the method: (§1)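 CD-1 mice, single dose. The i.v. dose was 1 mg/kg in 40% PEG400/5% ethanol/55% water (v/v/v). The p.o. dose was 10 mg/kg in 20% PEG400/80% (0.5% (w/v) CMC with 0.25% (v/v) Tween 80) (v/v). Plasma samples were analysed to derive Cl, T1/2, Vz, AUC0-inf, Cmax, Tmax and oral bioavailability F.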

[7] = Elimination half life in CD-1 mouse at 1 mg/kg, iv; assay type: ADME, organism-based; details: in vivo, read-out: beta t1/2 (converted); summary of the method: as §1
[8] = Apparent volume of distribution during terminal phase in CD-1 mouse at 1 mg/kg, iv; assay type: ADME, organism-based; details: in vivo; summary of the method: as §1
[9] = AUC (0 to infinity) in CD-1 mouse at 1 mg/kg, iv; assay type: ADME, organism-based; parameters: dose 1 mg/kg, time infinity, route intravenous; details: in vivo; summary of the method: as §1
[10] = AUC (0 to infinity) in CD-1 mouse at 10 mg/kg, po; assay type: ADME, organism-based; parameters: dose 10 mg/kg, time infinity, route oral; details: in vivo; summary of the method: as §1
[11] = Cmax in CD-1 mouse at 1 mg/kg, iv; assay type: ADME, organism-based; parameters: dose 1 mg/kg, route intravenous; details: in vivo; summary of the method: as §1
[12] = Cmax in CD-1 mouse at 10 mg/kg, po; assay type: ADME, organism-based; parameters: dose 10 mg/kg, route oral; details: in vivo; summary of the method: as §1
[13] = Tmax in CD-1 mouse at 10 mg/kg, po; assay type: ADME, organism-based; details: in vivo; summary of the method: as §1
[14] = Oral bioavailability in CD-1 mouse at 10 mg/kg; assay type: ADME, organism-based; details: in vivo; summary of the method: as §1
[15] = Apparent oral clearance in hamster at 10 mg/kg, po; assay type: ADME, organism-based; details: cricetinae, in vivo
[16] = Elimination half life in hamster at 10 mg/kg, po; assay type: ADME, organism-based; details: cricetinae, in vivo, read-out: beta t1/2 (converted)
[17] = AUC(infinity) in hamster at 10 mg/kg, po; assay type: ADME, organism-based; parameters: dose 10 mg/kg, time infinity, route oral; details: cricetinae, in vivo
[18] = Cmax in hamster at 10 mg/kg, po; assay type: ADME, organism-based; parameters: dose 10 mg/kg, route oral; details: cricetinae, in vivo
[19] = Tmax in hamster at 10 mg/kg, po; assay type: ADME, organism-based; details: cricetinae, in vivo
Clostridioides difficile [20] = test: Antibacterial activity against Clostridium difficile infected hamster assessed as host survival at 50 mg/kg, po bid treated for 7 days (reference value: 2.3 days); assay type: functional
Clostridioides difficile [21] = test: Antibacterial activity against Clostridium difficile infected hamster assessed as host survival at 5 mg/kg, po bid treated for 7 days (reference value: 2.3 days); assay type: functional

Toxin A, sequence (P16154 whole entry): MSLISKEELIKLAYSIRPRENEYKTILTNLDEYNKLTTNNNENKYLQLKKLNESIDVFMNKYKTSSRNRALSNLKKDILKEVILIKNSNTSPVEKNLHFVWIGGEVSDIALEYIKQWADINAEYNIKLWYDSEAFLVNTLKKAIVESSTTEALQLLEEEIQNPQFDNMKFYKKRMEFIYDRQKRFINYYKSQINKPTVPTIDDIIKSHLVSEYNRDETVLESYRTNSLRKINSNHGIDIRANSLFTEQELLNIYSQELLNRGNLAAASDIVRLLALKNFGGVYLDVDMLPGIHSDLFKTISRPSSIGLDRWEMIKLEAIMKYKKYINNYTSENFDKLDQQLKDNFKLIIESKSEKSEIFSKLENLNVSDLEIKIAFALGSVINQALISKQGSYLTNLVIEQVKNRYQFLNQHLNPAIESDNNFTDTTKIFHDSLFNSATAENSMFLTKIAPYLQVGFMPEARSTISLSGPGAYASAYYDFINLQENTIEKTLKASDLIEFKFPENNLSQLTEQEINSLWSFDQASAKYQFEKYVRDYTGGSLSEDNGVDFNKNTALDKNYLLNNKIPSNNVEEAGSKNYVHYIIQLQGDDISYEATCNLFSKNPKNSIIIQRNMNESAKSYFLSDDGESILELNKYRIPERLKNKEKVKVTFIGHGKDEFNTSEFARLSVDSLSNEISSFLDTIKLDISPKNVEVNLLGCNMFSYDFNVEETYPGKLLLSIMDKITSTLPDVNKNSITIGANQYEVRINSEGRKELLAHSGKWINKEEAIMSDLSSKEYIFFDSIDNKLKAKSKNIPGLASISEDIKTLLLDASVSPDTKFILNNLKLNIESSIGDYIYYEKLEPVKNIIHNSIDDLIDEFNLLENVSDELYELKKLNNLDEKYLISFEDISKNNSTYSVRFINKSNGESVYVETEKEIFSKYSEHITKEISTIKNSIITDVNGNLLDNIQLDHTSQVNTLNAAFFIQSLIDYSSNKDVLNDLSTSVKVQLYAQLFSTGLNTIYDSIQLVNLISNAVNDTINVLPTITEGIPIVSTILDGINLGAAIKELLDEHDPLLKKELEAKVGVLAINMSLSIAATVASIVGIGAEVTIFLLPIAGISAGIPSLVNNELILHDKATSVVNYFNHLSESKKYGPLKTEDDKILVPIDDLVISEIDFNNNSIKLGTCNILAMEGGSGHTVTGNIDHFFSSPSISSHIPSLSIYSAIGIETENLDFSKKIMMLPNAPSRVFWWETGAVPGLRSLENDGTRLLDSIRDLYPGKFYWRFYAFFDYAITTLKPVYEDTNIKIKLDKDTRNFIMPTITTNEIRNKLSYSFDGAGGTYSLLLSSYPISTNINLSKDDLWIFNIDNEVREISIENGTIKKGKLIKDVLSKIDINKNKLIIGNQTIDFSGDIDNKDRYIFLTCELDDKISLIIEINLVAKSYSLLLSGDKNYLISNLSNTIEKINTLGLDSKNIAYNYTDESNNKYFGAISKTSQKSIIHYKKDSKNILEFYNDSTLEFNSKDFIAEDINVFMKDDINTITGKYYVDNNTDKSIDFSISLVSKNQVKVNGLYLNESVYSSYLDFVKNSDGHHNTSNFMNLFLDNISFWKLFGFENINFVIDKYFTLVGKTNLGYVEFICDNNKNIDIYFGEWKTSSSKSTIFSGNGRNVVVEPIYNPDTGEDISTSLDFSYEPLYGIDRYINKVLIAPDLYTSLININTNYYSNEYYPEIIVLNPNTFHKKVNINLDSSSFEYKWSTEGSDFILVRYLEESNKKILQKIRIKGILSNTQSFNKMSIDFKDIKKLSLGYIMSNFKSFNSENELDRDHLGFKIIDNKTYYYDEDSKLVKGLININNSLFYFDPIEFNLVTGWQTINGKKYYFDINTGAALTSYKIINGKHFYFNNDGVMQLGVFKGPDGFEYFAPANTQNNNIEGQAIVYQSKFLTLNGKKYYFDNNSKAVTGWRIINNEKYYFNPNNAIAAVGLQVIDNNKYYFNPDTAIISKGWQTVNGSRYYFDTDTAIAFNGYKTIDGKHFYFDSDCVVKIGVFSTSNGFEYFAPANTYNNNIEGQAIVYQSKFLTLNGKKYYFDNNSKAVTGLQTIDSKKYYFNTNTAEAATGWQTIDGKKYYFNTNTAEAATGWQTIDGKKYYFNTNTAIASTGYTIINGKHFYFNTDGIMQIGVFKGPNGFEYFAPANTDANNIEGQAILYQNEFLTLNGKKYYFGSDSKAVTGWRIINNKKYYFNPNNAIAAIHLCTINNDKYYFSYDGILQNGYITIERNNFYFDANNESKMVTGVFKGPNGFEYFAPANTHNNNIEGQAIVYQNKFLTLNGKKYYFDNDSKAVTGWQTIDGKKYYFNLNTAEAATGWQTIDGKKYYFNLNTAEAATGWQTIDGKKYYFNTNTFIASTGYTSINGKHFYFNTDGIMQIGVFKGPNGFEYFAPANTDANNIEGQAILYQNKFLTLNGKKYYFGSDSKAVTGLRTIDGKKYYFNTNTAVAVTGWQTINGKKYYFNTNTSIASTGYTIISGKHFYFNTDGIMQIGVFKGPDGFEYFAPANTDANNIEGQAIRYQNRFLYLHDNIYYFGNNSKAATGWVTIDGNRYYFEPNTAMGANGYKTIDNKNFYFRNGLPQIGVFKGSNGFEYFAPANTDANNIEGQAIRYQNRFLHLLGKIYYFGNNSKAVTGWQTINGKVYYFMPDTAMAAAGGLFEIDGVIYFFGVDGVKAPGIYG
T1 sequence (P18177 whole entry, the tested form may be a part): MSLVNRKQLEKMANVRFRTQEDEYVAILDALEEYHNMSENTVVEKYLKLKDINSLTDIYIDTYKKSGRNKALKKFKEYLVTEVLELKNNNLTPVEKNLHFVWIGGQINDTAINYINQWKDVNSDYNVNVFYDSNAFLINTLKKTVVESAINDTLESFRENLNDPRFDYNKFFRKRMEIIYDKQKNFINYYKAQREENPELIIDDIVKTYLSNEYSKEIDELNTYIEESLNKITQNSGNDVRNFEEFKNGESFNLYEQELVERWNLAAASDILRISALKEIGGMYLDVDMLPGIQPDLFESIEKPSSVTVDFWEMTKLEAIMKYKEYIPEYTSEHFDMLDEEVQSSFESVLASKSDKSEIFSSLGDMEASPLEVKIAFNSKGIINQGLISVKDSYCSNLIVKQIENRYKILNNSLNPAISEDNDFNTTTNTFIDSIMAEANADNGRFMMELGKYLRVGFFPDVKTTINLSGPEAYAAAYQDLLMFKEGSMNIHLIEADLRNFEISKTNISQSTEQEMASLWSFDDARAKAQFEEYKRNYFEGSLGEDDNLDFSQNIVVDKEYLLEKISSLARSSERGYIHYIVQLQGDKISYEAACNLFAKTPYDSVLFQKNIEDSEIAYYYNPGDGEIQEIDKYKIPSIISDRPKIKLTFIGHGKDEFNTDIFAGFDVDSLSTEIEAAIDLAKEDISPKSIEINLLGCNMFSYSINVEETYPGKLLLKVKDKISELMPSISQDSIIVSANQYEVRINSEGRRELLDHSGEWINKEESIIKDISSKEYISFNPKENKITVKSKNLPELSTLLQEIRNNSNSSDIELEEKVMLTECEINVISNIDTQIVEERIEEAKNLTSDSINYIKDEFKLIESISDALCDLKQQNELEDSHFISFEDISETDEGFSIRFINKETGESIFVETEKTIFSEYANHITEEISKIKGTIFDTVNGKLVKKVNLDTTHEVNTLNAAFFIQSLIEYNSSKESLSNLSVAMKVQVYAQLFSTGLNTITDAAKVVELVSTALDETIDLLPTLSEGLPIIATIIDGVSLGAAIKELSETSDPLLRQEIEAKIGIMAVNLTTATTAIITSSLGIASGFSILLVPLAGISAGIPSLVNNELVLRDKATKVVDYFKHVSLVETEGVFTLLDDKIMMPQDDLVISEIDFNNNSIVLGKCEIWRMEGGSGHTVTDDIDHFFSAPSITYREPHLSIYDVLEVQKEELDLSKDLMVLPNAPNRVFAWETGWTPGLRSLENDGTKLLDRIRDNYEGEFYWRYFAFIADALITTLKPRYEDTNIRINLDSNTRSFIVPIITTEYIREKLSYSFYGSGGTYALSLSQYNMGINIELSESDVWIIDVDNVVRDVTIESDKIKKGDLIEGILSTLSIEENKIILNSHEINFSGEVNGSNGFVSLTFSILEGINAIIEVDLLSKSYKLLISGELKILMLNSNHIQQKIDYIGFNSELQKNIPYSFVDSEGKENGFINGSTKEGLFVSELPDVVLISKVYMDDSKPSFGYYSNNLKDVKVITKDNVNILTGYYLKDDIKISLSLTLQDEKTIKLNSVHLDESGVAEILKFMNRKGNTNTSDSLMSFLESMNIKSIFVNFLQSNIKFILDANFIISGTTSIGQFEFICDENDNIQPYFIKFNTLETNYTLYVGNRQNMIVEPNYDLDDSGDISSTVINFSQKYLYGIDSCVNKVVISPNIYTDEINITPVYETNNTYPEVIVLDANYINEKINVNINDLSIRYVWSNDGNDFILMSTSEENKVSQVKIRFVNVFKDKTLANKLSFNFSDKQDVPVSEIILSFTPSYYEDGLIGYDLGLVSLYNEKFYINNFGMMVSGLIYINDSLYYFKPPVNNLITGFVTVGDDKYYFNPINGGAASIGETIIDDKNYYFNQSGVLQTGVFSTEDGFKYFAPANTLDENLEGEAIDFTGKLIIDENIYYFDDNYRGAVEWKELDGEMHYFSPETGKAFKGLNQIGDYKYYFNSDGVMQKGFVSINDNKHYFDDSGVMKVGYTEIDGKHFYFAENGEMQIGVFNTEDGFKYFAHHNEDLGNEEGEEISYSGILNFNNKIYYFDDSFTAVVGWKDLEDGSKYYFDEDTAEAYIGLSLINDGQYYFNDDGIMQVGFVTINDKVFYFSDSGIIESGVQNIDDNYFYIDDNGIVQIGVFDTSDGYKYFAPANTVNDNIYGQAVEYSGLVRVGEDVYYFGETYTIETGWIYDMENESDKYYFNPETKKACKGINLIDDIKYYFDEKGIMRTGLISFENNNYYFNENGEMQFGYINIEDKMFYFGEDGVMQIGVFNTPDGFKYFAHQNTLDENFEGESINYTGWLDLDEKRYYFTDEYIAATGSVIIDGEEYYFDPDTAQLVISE

Structure (SMILES) | pIC50 (Toxin B [1]) | pIC50 (Toxin B [3]) | remaining at 0.25 h [4] | remaining at 0.25 h [5] | pIC50 (Toxin A) | other results
O=C(O)c1ccc(CN2C(=O)c3ccc(Cl)cc3NC(=O)[C@H]2Cc2ccccn2)cc1 | 6.74 | – | – | – | – | –
COc1cnc(NC(=O)c2ccc(CN3C(=O)c4ccc(Cl)cc4NC(=O)[C@H]3Cc3ccccn3)cc2)nc1 | – | 8.52 | – | – | – | Stability ([2]; 2 h): Unstable
Cc1cc(CN2C(=O)c3ccc(Cl)cc3NC(=O)[C@H]2Cc2ccccn2)ccc1C(=O)Nc1ccc(F)cn1 | 8.10 | 7.21 | 85% | 60% | 6.07 | –
COc1cc(CN2C(=O)c3ccc(Cl)cc3NC(=O)[C@H]2Cc2ccccn2)ccc1C(=O)Nc1ccc(C)cn1 | 8.05 | 5.72 | 62% | 49% | 4.96 | –
Cc1cnc(NC(=O)c2ccc(CN3C(=O)c4ccc(Cl)cc4NC(=O)[C@H]3Cc3ccccn3)cc2Cl)nc1 | 8.40 | 6.89 | 79% | 33% | 5.82 | –
Cc1ccnc(C(=O)c2ccc(CN3C(=O)c4ccc(Cl)cc4NC(=O)[C@H]3Cc3ccccn3)cc2)c1 | 7.13 | – | 26% | 48% | – | –
Cc1cnc(NC(=O)c2ccc(CN3C(=O)c4ccc(Cl)cc4NC(=O)[C@H]3Cc3ccccn3)cc2C)nc1 | 8.40 | 6.89 | 74% | 44% | 5.52 | –
Cc1cnc(NC(=O)c2ccc(CN3C(=O)c4ccc(Cl)cc4NC(=O)[C@H]3Cc3ccccn3)cc2Cl)cn1 | 8.05 | 6.66 | 81% | 79% | 5.68 | –
O=C(c1ccc(CN2C(=O)c3ccc(Cl)cc3NC(=O)[C@H]2Cc2ccccn2)cc1)c1c[nH]c2cccnc12 | 8.70 | 5.74 | 87% | 93% | 4.74 | –
Cc1ccc(NC(=O)c2ccc(CN3C(=O)c4ccc(Cl)cc4NC(=O)[C@H]3Cc3ccccn3)cc2C)nc1 | 8.15 | 7.21 | 61% | 31% | 6.07 | –
O=C(c1ccc(CN2C(=O)c3ccc(Cl)cc3NC(=O)[C@H]2Cc2ccccn2)cc1)c1cccn2ncnc12 | 7.21 | 5.80 | 15% | 44% | – | –
Cc1cc(CN2C(=O)c3ccc(Cl)cc3NC(=O)[C@H]2Cc2ccccn2)ccc1C(=O)Nc1ccc(C(F)(F)F)cn1 | 7.70 | 6.77 | 100% | 99% | 5.62 | –
COc1cc(CN2C(=O)c3ccc(Cl)cc3NC(=O)[C@H]2Cc2ccccn2)ccc1C(=O)Nc1ccc(F)cn1 | 7.85 | 5.96 | 94% | 67% | 4.77 | –
Cn1ccnc1C(=O)c1ccc(CN2C(=O)c3ccc(Cl)cc3NC(=O)[C@H]2Cc2ccccn2)cc1 | 6.72 | < 4.00 | 49% | 33% | < 4.00 | –
Cn1cc(C(=O)c2ccc(CN3C(=O)c4ccc(Cl)cc4NC(=O)[C@H]3Cc3ccccn3)cc2)c2ncccc21 | 8.22 | 6.48 | 67% | 76% | 5.28 | –
O=C(O)c1ccc(CN2C(=O)c3ccc(Cl)cc3NC(=O)[C@H]2Cc2ccccn2)cc1Cl | 6.32 | – | – | – | – | –
COc1cnc(NC(=O)c2ccc(CN3C(=O)c4ccc(Cl)cc4NC(=O)[C@H]3Cc3ccccn3)cc2C)nc1 | 8.40 | 7.54 | 82% | 39% | 6.16 | –
COc1ccc(NC(=O)c2ccc(CN3C(=O)c4ccc(Cl)cc4NC(=O)[C@H]3Cc3ccccn3)cc2C)nc1 | 8.00 | 7.15 | 68% | 51% | 6.32 | –

Structure (SMILES) | pIC50 (Toxin B [1]) | pIC50 (Toxin B [3]) | remaining at 0.25 h [4] | remaining at 0.25 h [5] | pIC50 (Toxin A) | other results
COc1ccc(NC(=O)c2ccc(CN3C(=O)c4ccc(Cl)cc4NC(=O)[C@H]3Cc3ccccn3)cc2OC)nc1 | 8.30 | 6.89 | 78% | 71% | 5.96 | –
O=C(Nc1ccc(F)cn1)c1ccc(CN2C(=O)c3ccc(Cl)cc3NC(=O)[C@H]2Cc2ccccn2)cc1Cl | 8.40 | 6.89 | 88% | 69% | 5.74 | –
COc1ccc(NC(=O)c2ccc(CN3C(=O)c4ccc(Cl)cc4NC(=O)[C@H]3Cc3ccccn3)cc2Cl)nc1 | 8.30 | 7.21 | 100% | 71% | 6.12 | remaining at 2 h ([2]; read-out: Stability): 100%
O=C(c1ccc(CN2C(=O)c3ccc(Cl)cc3NC(=O)[C@H]2Cc2ccccn2)cc1)c1cccn2ccnc12 | 8.10 | 6.18 | 44% | 27% | 5.09 | –
Cc1cccc(C(=O)c2ccc(CN3C(=O)c4ccc(Cl)cc4NC(=O)[C@H]3Cc3ccccn3)cc2)n1 | 6.47 | – | 25% | 3% | – | –
COc1cnc(NC(=O)c2ccc(CN3C(=O)c4ccc(Cl)cc4NC(=O)[C@H]3Cc3ccccn3)cc2Cl)nc1 | 8.40 | 7.28 | 73% | 38% | 6.04 | –
Cc1cc(CN2C(=O)c3ccc(Cl)cc3NC(=O)[C@H]2Cc2ccccn2)ccc1C(=O)Nc1ccc(C#N)cn1 | 8.52 | 7.11 | 90% | 70% | – | –
Cc1ccc(C(=O)c2ccc(CN3C(=O)c4ccc(Cl)cc4NC(=O)[C@H]3Cc3ccccn3)cc2)nc1 | 7.42 | 5.23 | 57% | 68% | 4.64 | –
O=C(c1ccc(CN2C(=O)c3ccc(Cl)cc3NC(=O)[C@H]2Cc2ccccn2)cc1)c1ccccn1 | 7.35 | 5.38 | 64% | 79% | 4.43 | –
O=C(Nc1ccc(C(F)(F)F)cn1)c1ccc(CN2C(=O)c3ccc(Cl)cc3NC(=O)[C@H]2Cc2ccccn2)cc1Cl | 7.74 | 6.60 | 94% | 92% | 5.20 | clearance [6]: 28 mL/min/kg; half-life [7]: 2.6 h; Vz/F [8]: 6.2 L/kg; AUC(0-inf) [9]: 592 ng·h/mL; AUC(0-inf) [10]: 9420 ng·h/mL; Cmax [11]: 312 ng/mL; Cmax [12]: 1530 ng/mL; Tmax [13]: 0.25 h; F [14]: 159%; CL/F [15]: 7.8 mL/min/kg; half-life [16]: 10 h; AUC(0-inf) [17]: 21500 ng·h/mL; Cmax [18]: 2750 ng/mL; Tmax [19]: 0.25 h; MST (Clostridioides difficile [20]): 12.3 days
Cn1cnc(C(=O)c2ccc(CN3C(=O)c4ccc(Cl)cc4NC(=O)[C@H]3Cc3ccccn3)cc2)c1 | 6.64 | < 4.00 | 44% | 16% | < 4.00 | –
N#Cc1ccc(NC(=O)c2ccc(CN3C(=O)c4ccc(Cl)cc4NC(=O)[C@H]3Cc3ccccn3)cc2Cl)nc1 | 8.10 | 7.28 | 90% | 84% | – | –
Cc1ccc(NC(=O)c2ccc(CN3C(=O)c4ccc(Cl)cc4NC(=O)[C@H]3Cc3ccccn3)cc2Cl)nc1 | 8.30 | 7.62 | 57% | 57% | 6.24 | –
O=C(O)c1c(Cl)cc(CN2C(=O)c3ccc(Cl)cc3NC(=O)[C@H]2Cc2ccccn2)cc1Cl | 5.13 | – | – | – | – | –
COc1cc(CN2C(=O)c3ccc(Cl)cc3NC(=O)[C@H]2Cc2ccccn2)ccc1C(=O)Nc1ccc(C(F)(F)F)cn1 | 7.39 | 6.18 | 100% | 83% | 4.51 | –
COc1cnc(NC(=O)c2ccc(CN3C(=O)c4ccc(Cl)cc4NC(=O)[C@H]3Cc3ccccn3)cc2Cl)cn1 | 7.68 | 6.31 | 100% | 68% | 5.47 | –
CN[C@H](CC(C)C)C(=O)N[C@H]1C(=O)N[C@@H](CC(N)=O)C(=O)N[C@H]2C(=O)N[C@H]3C(=O)N[C@H](C(=O)N[C@H](C(=O)O)c4cc(O)cc(O)c4-c4cc3ccc4O)[C@H](O)c3ccc(c(Cl)c3)Oc3cc2cc(c3O[C@@H]2O[C@H](CO)[C@@H](O)[C@H](O)[C@H]2O[C@H]2C[C@](C)(N)[C@H](O)[C@H](C)O2)Oc2ccc(cc2Cl)[C@H]1O [VANCOMYCIN] | – | – | – | – | – | MST (Clostridioides difficile [21]): 12 days
